ChEMBL document CHEMBL3271997, “Reactions of 2-acyloxyisobutyryl halides with nucleosides. 6. Synthesis and biological evaluation of some 3'-acyl derivatives of 2,2'-anhydro-1-(beta-D-arabinofuranosyl)cytosine hydrochloride” (J Med Chem, 1976)
The source made the active and inactive calls. The calls are words filed in the database; no cut-off is given here.

test system: Mus musculus; assay: Toxicity in BDF1 mouse allografted with mouse L1210 cells at 3000 mg/kg, ip; type: organism-based; parameters: dose 3000 mg/kg, route intraperitoneal; settings: in vivo
Method in brief: (§1)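 BDF1 mice were inoculated ip with 1-2 × 10⁵ L1210 cells. After 24 h, one ip dose was given as a solution or suspension in aqueous 0.9% NaCl, 0.4% polysorbate 80, 0.5% low-viscosity Na carboxymethylcellulose and 0.9% benzyl alcohol. Mice were followed for 30 days, with 8-10 per group. The read-out is % increase in life span versus infected controls, plus the count of 30-day survivors.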

Compound	Activity
Cl.N=c1ccn2c(n1)O[C@H]1[C@H](O)[C@@H](CO)O[C@H]12 [ANCITABINE HYDROCHLORIDE]	Toxic

test system: Measles morbillivirus; assay: Antiviral activity against Measles virus infected in African green monkey BGM cells after 5 days by pulp disk diffusion assay; type: functional, organism-based; settings: not given
Method in brief: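 Preliminary pulp disk diffusion screen. BGM cells were infected with 200 pfu of measles virus. A filter paper disk impregnated with 50 μg of compound was applied. Activity was scored as the diameter of the zone of plaque inhibition on day 5.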

Compound	Activity
Cl.N=c1ccn2c(n1)O[C@H]1[C@H](O)[C@@H](CO)O[C@H]12 [ANCITABINE HYDROCHLORIDE]	inactive

test system: not listed separately; assay: Half life in human; type: ADME, organism-based; settings: in vivo

Compound	half-life [min]
Nc1ccn([C@@H]2O[C@H](CO)[C@@H](O)[C@@H]2O)c(=O)n1 [CYTARABINE]	12

test system: Mus musculus; assay: Toxicity in BDF1 mouse allografted with mouse L1210 cells assessed as reduction in survival at 1000 mg/kg, ip administered as single dose 24 hrs post-implantation measured up to 30 days relative to control; type: organism-based; parameters: dose 1000 mg/kg, route intraperitoneal; settings: in vivo
Method in brief: (§2)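 BDF1 mice inoculated ip with 1-2 × 10⁵ L1210 cells; 24 h later a single ip dose given as solution or suspension in aqueous 0.9% NaCl, 0.4% polysorbate 80, 0.5% low-viscosity sodium carboxymethylcellulose, 0.9% benzyl alcohol. Mice held on normal diet for 30 days. Groups of eight to ten animals; percent increase in life span versus untreated infected controls, with 30-day survivors counted.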

Compound	Activity
CCCCCCCCCCCCCCCC(=O)O[C@H]1[C@@H]2Oc3nc(=N)ccn3[C@@H]2O[C@@H]1CO.Cl	Toxic
CCCCCCCC(=O)O[C@H]1[C@@H]2Oc3nc(=N)ccn3[C@@H]2O[C@@H]1CO.Cl	Toxic

test system: HeLa; assay: Cytotoxicity against human HeLa cells after 48 hrs by Coulter counting analysis; type: functional; settings: read-out: ED50 (the source's name)
Method in brief: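 HeLa cells (10⁵) were grown for 2 days at 37° in MEM with 10% bovine serum. The medium was then replaced with fresh medium containing serial compound dilutions. After 48 h, cells were dispersed with 0.02% trypsin and 0.04% versene and counted on a Coulter counter. The result is expressed as ED50 in μg/ml.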

Compound	EC50 [µg/mL]
CC(C)C(=O)O[C@H]1[C@@H]2Oc3nc(=N)ccn3[C@@H]2O[C@@H]1CO.Cl	0.2
CCCCCCCCC(=O)O[C@H]1[C@@H]2Oc3nc(=N)ccn3[C@@H]2O[C@@H]1CO.Cl	0.05
Cl.N=c1ccn2c(n1)O[C@H]1[C@H](O)[C@@H](CO)O[C@H]12 [ANCITABINE HYDROCHLORIDE]	0.05
CCCCCCCCCCCCCCCC(=O)O[C@H]1[C@@H]2Oc3nc(=N)ccn3[C@@H]2O[C@@H]1CO.Cl	0.2
CCCCCCCC(=O)O[C@H]1[C@@H]2Oc3nc(=N)ccn3[C@@H]2O[C@@H]1CO.Cl	0.1

test system: L1210; assay: Antitumor activity against mouse L1210 cells allografted in BDF1 mouse assessed as survival at 500 mg/kg, ip administered as single dose 24 hrs post-implantation after 30 days; type: functional, organism-based; parameters: dose 500 mg/kg; settings: not given; method in brief: as §1

Compound	Activity
Cl.N=c1ccn2c(n1)O[C@H]1[C@H](O)[C@@H](CO)O[C@H]12 [ANCITABINE HYDROCHLORIDE]	inactive

test system: BGM; assay: Antiviral activity against Poliovirus type 1 Mahoney infected in African green monkey BGM cells after 5 days by pulp disk diffusion assay; type: functional, cell-based; settings: Human poliovirus 1 Mahoney
Method in brief: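 Pulp disk diffusion screen: BGM African green monkey kidney cells infected with 200 pfu Mahoney type I poliovirus; filter paper disk loaded with 50 μg compound; antiviral activity read as diameter of plaque-inhibition zone on day 5.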

Compound	Activity
Cl.N=c1ccn2c(n1)O[C@H]1[C@H](O)[C@@H](CO)O[C@H]12 [ANCITABINE HYDROCHLORIDE]	inactive

test system: L1210; assay: Antitumor activity against mouse L1210 cells allografted in BDF1 mouse assessed as increase in life span at 2000 mg/kg, ip administered as single dose 24 hrs post-implantation measured up to 30 days relative to control; type: functional; settings: route intraperitoneal; method in brief: as §2

Compound	ILS at 2000 mg/kg [%]
Cl.N=c1ccn2c(n1)O[C@H]1[C@H](O)[C@@H](CO)O[C@H]12 [ANCITABINE HYDROCHLORIDE]	> 151

test system: L1210; assay: Antitumor activity against mouse L1210 cells allografted in BDF1 mouse assessed as increase in life span at 200 mg/kg, ip administered as single dose 24 hrs post-implantation measured up to 30 days relative to control; type: functional; settings: route intraperitoneal; method in brief: as §2

Compound	ILS at 200 mg/kg [%]
CC(C)C(=O)O[C@H]1[C@@H]2Oc3nc(=N)ccn3[C@@H]2O[C@@H]1CO.Cl	22
CCCCCCCCC(=O)O[C@H]1[C@@H]2Oc3nc(=N)ccn3[C@@H]2O[C@@H]1CO.Cl	33
Cl.N=c1ccn2c(n1)O[C@H]1[C@H](O)[C@@H](CO)O[C@H]12 [ANCITABINE HYDROCHLORIDE]	25
CCCCCCCCCCCCCCCC(=O)O[C@H]1[C@@H]2Oc3nc(=N)ccn3[C@@H]2O[C@@H]1CO.Cl	> 191
CCCCCCCC(=O)O[C@H]1[C@@H]2Oc3nc(=N)ccn3[C@@H]2O[C@@H]1CO.Cl	34

test system: Herpesviridae sp.; assay: Antiviral activity against Herpes simplex virus HF infected in African green monkey BGM cells after 6 days by plaque reduction assay; type: functional; settings: 144 h, read-out: ED50 (the source's name)
Method in brief: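 Quantitative plaque reduction assay. Confluent BGM monolayers were infected with 100-200 pfu of HSV (HF strain) and overlaid with 1.25% agar in MEM with 2.0% bovine serum containing graded compound concentrations. A second overlay with neutral red (1:20000) was added on day 4, and plaques were counted on day 6. ED50, the μM concentration giving 50% plaque reduction, was taken from a probability plot of % inhibition against concentration.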

Compound	EC50 [nM]
CC(C)C(=O)O[C@H]1[C@@H]2Oc3nc(=N)ccn3[C@@H]2O[C@@H]1CO.Cl	8800
CCCCCCCCC(=O)O[C@H]1[C@@H]2Oc3nc(=N)ccn3[C@@H]2O[C@@H]1CO.Cl	400
Cl.N=c1ccn2c(n1)O[C@H]1[C@H](O)[C@@H](CO)O[C@H]12 [ANCITABINE HYDROCHLORIDE]	700
CCCCCCCCCCCCCCCC(=O)O[C@H]1[C@@H]2Oc3nc(=N)ccn3[C@@H]2O[C@@H]1CO.Cl	5500
CCCCCCCC(=O)O[C@H]1[C@@H]2Oc3nc(=N)ccn3[C@@H]2O[C@@H]1CO.Cl	720

test system: L1210; assay: Antitumor activity against mouse L1210 cells allografted in BDF1 mouse assessed as increase in life span at 1000 mg/kg, ip administered as single dose 24 hrs post-implantation measured up to 30 days relative to control; type: functional; settings: route intraperitoneal; method in brief: as §2

Compound	ILS at 1000 mg/kg [%]
Cl.N=c1ccn2c(n1)O[C@H]1[C@H](O)[C@@H](CO)O[C@H]12 [ANCITABINE HYDROCHLORIDE]	89

test system: L1210; assay: Antitumor activity against mouse L1210 cells allografted in BDF1 mouse assessed as survival at 1000 mg/kg, ip administered as single dose 24 hrs post-implantation after 30 days; type: functional, organism-based; parameters: dose 1000 mg/kg; settings: not given; method in brief: as §1

Compound	Activity
Cl.N=c1ccn2c(n1)O[C@H]1[C@H](O)[C@@H](CO)O[C@H]12 [ANCITABINE HYDROCHLORIDE]	inactive

test system: Mus musculus; assay: Toxicity in BDF1 mouse allografted with mouse L1210 cells assessed as reduction in average life span at 1000 mg/kg, ip administered as single dose 24 hrs post-implantation measured up to 30 days relative to control; type: organism-based; parameters: dose 1000 mg/kg, route intraperitoneal; settings: in vivo; method in brief: as §1

Compound	ILS [%]
CCCCCCCCCCCCCCCC(=O)O[C@H]1[C@@H]2Oc3nc(=N)ccn3[C@@H]2O[C@@H]1CO.Cl	-20
CCCCCCCC(=O)O[C@H]1[C@@H]2Oc3nc(=N)ccn3[C@@H]2O[C@@H]1CO.Cl	-100

test system: unidentified influenza virus; assay: Antiviral activity against Influenza virus […] infected in monkey LLC-MK2 cells after 5 days by pulp disk diffusion assay; type: functional, organism-based; settings: not given
Method in brief: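 Pulp disk diffusion screen: LLCMK2 cells infected with 200 pfu influenza Ao/WSN in presence of trypsin; filter paper disk loaded with 50 μg compound; antiviral activity read as diameter of plaque-inhibition zone on day 5.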

Compound	Activity
Cl.N=c1ccn2c(n1)O[C@H]1[C@H](O)[C@@H](CO)O[C@H]12 [ANCITABINE HYDROCHLORIDE]	inactive

test system: Mus musculus; assay: Toxicity in BDF1 mouse allografted with mouse L1210 cells assessed as reduction in average life span at 500 mg/kg, ip administered as single dose 24 hrs post-implantation measured up to 30 days relative to control; type: organism-based; parameters: dose 500 mg/kg, route intraperitoneal; settings: in vivo; method in brief: as §1

Compound	ILS [%]
CCCCCCCC(=O)O[C@H]1[C@@H]2Oc3nc(=N)ccn3[C@@H]2O[C@@H]1CO.Cl	-93

test system: Vaccinia virus; assay: Antiviral activity against Vaccinia virus IHD infected in African green monkey BGM cells after 6 days by plaque reduction assay; type: functional; settings: Orthopoxvirus vaccinia, 144 h, read-out: ED50 (the source's name)

Compound	EC50 [nM]
CC(C)C(=O)O[C@H]1[C@@H]2Oc3nc(=N)ccn3[C@@H]2O[C@@H]1CO.Cl	1550
CCCCCCCCC(=O)O[C@H]1[C@@H]2Oc3nc(=N)ccn3[C@@H]2O[C@@H]1CO.Cl	290
Cl.N=c1ccn2c(n1)O[C@H]1[C@H](O)[C@@H](CO)O[C@H]12 [ANCITABINE HYDROCHLORIDE]	410
CCCCCCCCCCCCCCCC(=O)O[C@H]1[C@@H]2Oc3nc(=N)ccn3[C@@H]2O[C@@H]1CO.Cl	1200
CCCCCCCC(=O)O[C@H]1[C@@H]2Oc3nc(=N)ccn3[C@@H]2O[C@@H]1CO.Cl	190

test system: Mus musculus; assay: Toxicity in BDF1 mouse allografted with mouse L1210 cells assessed as reduction in survival at 500 mg/kg, ip administered as single dose 24 hrs post-implantation measured up to 30 days relative to control; type: organism-based; parameters: dose 500 mg/kg, route intraperitoneal; settings: in vivo; method in brief: as §2

Compound	Activity
CCCCCCCC(=O)O[C@H]1[C@@H]2Oc3nc(=N)ccn3[C@@H]2O[C@@H]1CO.Cl	Toxic

test system: L1210; assay: Antitumor activity against mouse L1210 cells allografted in BDF1 mouse assessed as survival at 200 mg/kg, ip administered as single dose 24 hrs post-implantation after 30 days; type: functional, organism-based; parameters: dose 200 mg/kg; settings: not given; method in brief: as §1

Compound	Activity
CC(C)C(=O)O[C@H]1[C@@H]2Oc3nc(=N)ccn3[C@@H]2O[C@@H]1CO.Cl	inactive
CCCCCCCCC(=O)O[C@H]1[C@@H]2Oc3nc(=N)ccn3[C@@H]2O[C@@H]1CO.Cl	inactive
Cl.N=c1ccn2c(n1)O[C@H]1[C@H](O)[C@@H](CO)O[C@H]12 [ANCITABINE HYDROCHLORIDE]	inactive
